We go through 15 compounds from ChEMBL document CHEMBL2346496, “Discovery of new benzothiazole-based inhibitors of breakpoint cluster region-Abelson kinase including the T315I mutant” (J Med Chem, 2013).

Data set [1] has as its target Tyrosine-protein kinase ABL1 (Homo sapiens, UniProt P00519, T315I). Kind of data set: Inhibition of breakpoint cluster region-Abelson tyrosine kinase T315I mutant (unknown origin) using [gamma-33P]ATP as substrate by radiometric kinase assay.
Data set [2] has as its target 3-phosphoinositide-dependent protein kinase 1 (Homo sapiens) (UniProt O15530). Kind of data set: Inhibition of PDPK1 (unknown origin) at 1 uM relative to control; values are per cent of control.
The nature of data set [3]: cells. Particulars: Mus musculus, BaF3, 48 h.
The target of data set [4] is Aurora kinase A (Homo sapiens) (UniProt O14965). Kind of data set: Inhibition of AURKA (unknown origin) at 1 uM relative to control; values are per cent of control.
A short description of data set [5]: Aqueous solubility of the compound at pH 6.7. The class given is physicochemical.
Data set [6] deals with Platelet-derived growth factor receptor alpha (Homo sapiens) (UniProt P16234). Kind of data set: Inhibition of PDGFRA (unknown origin) at 1 uM relative to control; values are per cent of control.
Sequence of Platelet-derived growth factor receptor alpha (Homo sapiens) (P16234 whole entry): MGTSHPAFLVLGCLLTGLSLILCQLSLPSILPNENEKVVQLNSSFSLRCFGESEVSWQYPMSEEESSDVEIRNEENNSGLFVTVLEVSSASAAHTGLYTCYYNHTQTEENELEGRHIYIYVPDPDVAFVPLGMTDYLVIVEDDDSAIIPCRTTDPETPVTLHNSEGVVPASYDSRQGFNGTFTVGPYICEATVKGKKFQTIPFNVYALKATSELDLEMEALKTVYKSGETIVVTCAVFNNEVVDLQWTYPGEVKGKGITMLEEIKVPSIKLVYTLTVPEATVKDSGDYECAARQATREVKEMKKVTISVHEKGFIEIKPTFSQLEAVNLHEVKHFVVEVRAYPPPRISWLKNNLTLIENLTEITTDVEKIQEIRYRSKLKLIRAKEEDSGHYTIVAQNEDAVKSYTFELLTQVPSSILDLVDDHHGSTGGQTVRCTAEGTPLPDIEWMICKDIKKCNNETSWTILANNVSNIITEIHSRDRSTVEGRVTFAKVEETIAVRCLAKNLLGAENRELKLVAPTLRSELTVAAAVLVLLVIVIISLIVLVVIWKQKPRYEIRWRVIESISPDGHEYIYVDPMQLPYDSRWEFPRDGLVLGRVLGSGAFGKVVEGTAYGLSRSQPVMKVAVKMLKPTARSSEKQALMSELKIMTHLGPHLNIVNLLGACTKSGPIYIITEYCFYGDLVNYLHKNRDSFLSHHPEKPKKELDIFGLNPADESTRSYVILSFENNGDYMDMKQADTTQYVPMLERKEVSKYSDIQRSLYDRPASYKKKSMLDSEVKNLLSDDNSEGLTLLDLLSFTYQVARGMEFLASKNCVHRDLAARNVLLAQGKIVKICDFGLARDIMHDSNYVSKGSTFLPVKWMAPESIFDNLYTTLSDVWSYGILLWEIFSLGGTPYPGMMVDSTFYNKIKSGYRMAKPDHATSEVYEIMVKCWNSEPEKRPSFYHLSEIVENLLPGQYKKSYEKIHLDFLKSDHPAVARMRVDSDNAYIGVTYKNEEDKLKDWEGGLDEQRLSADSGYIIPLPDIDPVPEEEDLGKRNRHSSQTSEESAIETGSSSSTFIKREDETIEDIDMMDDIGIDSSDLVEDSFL
Data set [7] concerns the target Vascular endothelial growth factor receptor 2 (Homo sapiens) (UniProt P35968). Kind of data set: Inhibition of VEGFR2 (unknown origin) at 1 uM relative to control; values are per cent of control.
For data set [8], the target named is Ribosomal protein S6 kinase alpha-3 (Homo sapiens) (UniProt P51812). Kind of data set: Inhibition of RSK2 (unknown origin) at 1 uM relative to control; values are per cent of control.
For data set [9], the system named is Tyrosine-protein kinase ABL1 (Homo sapiens), P00519 [E255K]. Kind of data set: Inhibition of phosphorylated breakpoint cluster region-Abelson tyrosine kinase E255K mutant (unknown origin) at 1 uM relative to control; values are per cent of control.
Data set [10] addresses Insulin-like growth factor 1 receptor (Homo sapiens) (UniProt P08069). Kind of data set: Inhibition of IGF1R (unknown origin) at 1 uM relative to control; values are per cent of control.
In data set [11] the target is Mitogen-activated protein kinase 14 (Homo sapiens) (UniProt Q16539). Kind of data set: Inhibition of P38alpha (unknown origin) at 1 uM relative to control; values are per cent of control.
The target of data set [12] is Focal adhesion kinase 1 (Homo sapiens) (UniProt Q05397). Kind of data set: Inhibition of FAK (unknown origin) at 1 uM relative to control; values are per cent of control.
The target of data set [13] is Angiopoietin-1 receptor (Homo sapiens) (UniProt Q02763). Kind of data set: Inhibition of TIE2 (unknown origin) at 1 uM relative to control; values are per cent of control.
The target in data set [14] is Dual specificity mitogen-activated protein kinase kinase 1 (Homo sapiens) (UniProt Q02750). Kind of data set: Inhibition of MEK1 (unknown origin) at 1 uM relative to control; values are per cent of control.
The target in data set [15] is Platelet-derived growth factor receptor beta (Homo sapiens) (UniProt P09619). Kind of data set: Inhibition of PDGFRB (unknown origin) at 1 uM relative to control; values are per cent of control.
Data set [16] has as its target Epidermal growth factor receptor (Homo sapiens) (UniProt P00533). Kind of data set: Inhibition of EGFR (unknown origin) at 1 uM relative to control; values are per cent of control.
Data set [17] has as its target Phosphatidylinositol 4,5-bisphosphate 3-kinase catalytic subunit alpha isoform (Homo sapiens) (UniProt P42336). Kind of data set: Inhibition of PI3KCA (unknown origin) at 1 uM relative to control; values are per cent of control.
Data set [18] concerns the target Hepatocyte growth factor receptor (Homo sapiens) (UniProt P08581). Kind of data set: Inhibition of MET (unknown origin) at 1 uM relative to control; values are per cent of control.
In data set [19] the target is Fibroblast growth factor receptor 2 (Homo sapiens) (UniProt P21802). Kind of data set: Inhibition of FGFR2 (unknown origin) at 1 uM relative to control; values are per cent of control.
Data set [20] concerns the target Proto-oncogene tyrosine-protein kinase Src (Homo sapiens) (UniProt P12931). Kind of data set: Inhibition of SRC (unknown origin) at 1 uM relative to control; values are per cent of control.
Data set [21] addresses Mitogen-activated protein kinase 3 (Homo sapiens) (UniProt P27361). Kind of data set: Inhibition of ERK1 (unknown origin) at 1 uM relative to control; values are per cent of control.
Data set [22] in a line: Stability of the compound at 37 degC at pH 6.7 after 24 hrs by UPLC method. In kind it is physicochemical. Particulars: buffer, read-out: Stability. In short, it runs like this: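 Stability followed by UPLC over 24 h at 37 °C, pH 6.7.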
Data set [23] has as its target RAC-alpha serine/threonine-protein kinase (Homo sapiens) (UniProt P31749). Kind of data set: Inhibition of AKT1 (unknown origin) at 1 uM relative to control; values are per cent of control.
For data set [24], the target named is Mast/stem cell growth factor receptor Kit (Homo sapiens) (UniProt P10721). Kind of data set: Inhibition of KIT (unknown origin) at 1 uM relative to control; values are per cent of control.
The target of data set [25] is cAMP-dependent protein kinase catalytic subunit alpha (Homo sapiens) (UniProt P17612). Kind of data set: Inhibition of PKAC-a (unknown origin) at 1 uM relative to control; values are per cent of control.
Data set [26] can be described thus: cells. Particulars: Mus musculus, BaF3, 48 h. This is another data set of the same source.
Data set [27] concerns the target Inhibitor of nuclear factor kappa-B kinase subunit alpha (Homo sapiens) (UniProt O15111). Kind of data set: Inhibition of IKK alpha (unknown origin) at 1 uM relative to control; values are per cent of control.
For data set [28], the target named is Dual specificity mitogen-activated protein kinase kinase 2 (Homo sapiens) (UniProt P36507). Kind of data set: Inhibition of MEK2 (unknown origin) at 1 uM relative to control; values are per cent of control.
The target of data set [29] is Serine/threonine-protein kinase PAK 1 (Homo sapiens) (UniProt Q13153). Kind of data set: Inhibition of PAK1 (unknown origin) at 1 uM relative to control; values are per cent of control.
The species named for data set [30] is Homo sapiens. Kind of data set: Inhibition of phosphorylated breakpoint cluster region-Abelson tyrosine kinase (unknown origin) at 1 uM relative to control; values are per cent of control.
Data set [31] addresses Serine/threonine-protein kinase PLK1 (Homo sapiens) (UniProt P53350). Kind of data set: Inhibition of PLK1 (unknown origin) at 1 uM relative to control; values are per cent of control.
The target of data set [32] is Serine/threonine-protein kinase B-raf (Homo sapiens) (UniProt P15056). Kind of data set: Inhibition of BRAF (unknown origin) at 1 uM relative to control; values are per cent of control.
For data set [33], the target named is Rho-associated protein kinase 2 (Homo sapiens) (UniProt O75116). Kind of data set: Inhibition of ROCK2 (unknown origin) at 1 uM relative to control; values are per cent of control.
For data set [34], the target named is Glycogen synthase kinase-3 beta (Homo sapiens) (UniProt P49841). Kind of data set: Inhibition of GSK3b (unknown origin) at 1 uM relative to control; values are per cent of control.
Sequence of Glycogen synthase kinase-3 beta (Homo sapiens) (P49841 whole entry, looked up): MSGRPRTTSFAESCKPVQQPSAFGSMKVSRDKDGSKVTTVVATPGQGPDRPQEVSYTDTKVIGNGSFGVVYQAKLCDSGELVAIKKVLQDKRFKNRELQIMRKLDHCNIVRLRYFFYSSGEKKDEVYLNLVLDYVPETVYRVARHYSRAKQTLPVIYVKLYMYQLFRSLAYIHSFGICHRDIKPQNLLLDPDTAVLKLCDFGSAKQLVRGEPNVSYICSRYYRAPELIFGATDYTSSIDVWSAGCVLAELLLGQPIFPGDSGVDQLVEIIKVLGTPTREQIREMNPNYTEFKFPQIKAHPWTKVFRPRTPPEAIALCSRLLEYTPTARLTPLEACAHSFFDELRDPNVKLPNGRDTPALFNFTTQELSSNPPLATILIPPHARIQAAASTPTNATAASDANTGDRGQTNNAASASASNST
The target in data set [35] is Aurora kinase B (Homo sapiens) (UniProt Q96GD4). Kind of data set: Inhibition of AURKB (unknown origin) at 1 uM relative to control; values are per cent of control.
The species named for data set [36] is Homo sapiens. Kind of data set: Inhibition of CDK11 (unknown origin) at 1 uM relative to control; values are per cent of control.
Data set [37] addresses Tyrosine-protein kinase JAK2 (Homo sapiens) (UniProt O60674). Kind of data set: Inhibition of JAK2 (unknown origin) at 1 uM relative to control; values are per cent of control.
Data set [38] addresses Serine/threonine-protein kinase PLK3 (Homo sapiens) (UniProt Q9H4B4). Kind of data set: Inhibition of PLK3 (unknown origin) at 1 uM relative to control; values are per cent of control.
Data set [39] addresses Serine/threonine-protein kinase pim-1 (Homo sapiens) (UniProt P11309). Kind of data set: Inhibition of PIM1 (unknown origin) at 1 uM relative to control; values are per cent of control.
Data set [40] concerns the target Cyclin-dependent kinase 2 (Homo sapiens) (UniProt P24941). Kind of data set: Inhibition of CDK2 (unknown origin) at 1 uM relative to control; values are per cent of control.
Data set [41] relates to Tyrosine-protein kinase ABL1 (Homo sapiens), P00519 [T315I]. Kind of data set: Inhibition of breakpoint cluster region-Abelson tyrosine kinase T315I mutant (unknown origin) at 1 uM relative to control; values are per cent of control.
Data set [42] concerns the target Mitogen-activated protein kinase 8 (Homo sapiens) (UniProt P45983). Kind of data set: Inhibition of JNK1 (unknown origin) at 1 uM relative to control; values are per cent of control.
The target of data set [43] is Receptor-type tyrosine-protein kinase FLT3 (Homo sapiens) (UniProt P36888). Kind of data set: Inhibition of FLT3 (unknown origin) at 1 uM relative to control; values are per cent of control.
Sequence of Receptor-type tyrosine-protein kinase FLT3 (Homo sapiens) (P36888 whole entry): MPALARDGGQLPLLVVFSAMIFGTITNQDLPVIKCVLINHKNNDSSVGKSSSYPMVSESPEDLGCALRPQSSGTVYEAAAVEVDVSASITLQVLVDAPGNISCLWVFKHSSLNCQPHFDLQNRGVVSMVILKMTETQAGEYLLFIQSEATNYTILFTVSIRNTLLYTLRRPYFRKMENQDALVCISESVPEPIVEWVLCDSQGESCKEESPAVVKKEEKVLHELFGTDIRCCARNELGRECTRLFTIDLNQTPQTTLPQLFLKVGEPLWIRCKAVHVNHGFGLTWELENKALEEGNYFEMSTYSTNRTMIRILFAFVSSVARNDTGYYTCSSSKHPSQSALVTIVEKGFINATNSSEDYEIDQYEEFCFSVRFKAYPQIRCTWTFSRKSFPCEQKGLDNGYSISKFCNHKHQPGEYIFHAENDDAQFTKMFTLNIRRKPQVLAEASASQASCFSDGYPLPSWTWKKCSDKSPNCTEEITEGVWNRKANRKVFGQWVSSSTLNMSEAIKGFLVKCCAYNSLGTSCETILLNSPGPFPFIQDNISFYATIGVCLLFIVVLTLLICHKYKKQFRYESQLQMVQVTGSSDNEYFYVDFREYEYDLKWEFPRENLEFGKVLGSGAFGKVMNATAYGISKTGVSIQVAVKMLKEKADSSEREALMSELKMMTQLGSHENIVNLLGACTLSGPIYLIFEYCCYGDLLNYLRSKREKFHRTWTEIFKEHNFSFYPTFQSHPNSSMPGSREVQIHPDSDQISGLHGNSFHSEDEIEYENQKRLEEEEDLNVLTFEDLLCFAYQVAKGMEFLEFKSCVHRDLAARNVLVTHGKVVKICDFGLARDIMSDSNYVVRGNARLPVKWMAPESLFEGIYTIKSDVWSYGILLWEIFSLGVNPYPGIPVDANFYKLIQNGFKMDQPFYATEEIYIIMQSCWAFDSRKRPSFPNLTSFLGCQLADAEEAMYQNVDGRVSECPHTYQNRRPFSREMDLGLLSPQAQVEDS
Data set [44] relates to K562. Kind of data set: cells. Particulars: Homo sapiens.
Data set [45] is described as follows: cells. Particulars: Mus musculus, BaF3, 48 h. The source holds these as a separate data set.
The subject of data set [46] is BaF3. Kind of data set: Cytotoxicity against mouse BA/F3 cells transfected with Bcr-Abl T315I mutant after 48 hrs by XTT assay. In general terms: Formazan colour is commonly taken as a measure of viable cells.

pIC50: −log10 of the molar value. In brackets after ≈: the same amount, converted by molar mass.

Sequence of RAC-alpha serine/threonine-protein kinase (Homo sapiens) (P31749 whole entry): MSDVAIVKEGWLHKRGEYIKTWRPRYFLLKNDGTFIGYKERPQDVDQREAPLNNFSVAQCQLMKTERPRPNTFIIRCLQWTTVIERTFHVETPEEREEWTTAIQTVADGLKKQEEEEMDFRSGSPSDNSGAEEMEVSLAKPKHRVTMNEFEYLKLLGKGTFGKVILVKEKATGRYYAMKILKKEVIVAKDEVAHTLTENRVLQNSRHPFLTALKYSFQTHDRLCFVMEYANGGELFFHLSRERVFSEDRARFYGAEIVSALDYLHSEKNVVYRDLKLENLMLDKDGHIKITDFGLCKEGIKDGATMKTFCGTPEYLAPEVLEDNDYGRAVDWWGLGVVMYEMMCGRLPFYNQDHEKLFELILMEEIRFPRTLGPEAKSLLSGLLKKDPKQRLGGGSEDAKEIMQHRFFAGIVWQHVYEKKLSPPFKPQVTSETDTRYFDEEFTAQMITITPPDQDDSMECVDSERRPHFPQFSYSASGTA
Sequence of Serine/threonine-protein kinase pim-1 (Homo sapiens) (P11309 whole entry, looked up): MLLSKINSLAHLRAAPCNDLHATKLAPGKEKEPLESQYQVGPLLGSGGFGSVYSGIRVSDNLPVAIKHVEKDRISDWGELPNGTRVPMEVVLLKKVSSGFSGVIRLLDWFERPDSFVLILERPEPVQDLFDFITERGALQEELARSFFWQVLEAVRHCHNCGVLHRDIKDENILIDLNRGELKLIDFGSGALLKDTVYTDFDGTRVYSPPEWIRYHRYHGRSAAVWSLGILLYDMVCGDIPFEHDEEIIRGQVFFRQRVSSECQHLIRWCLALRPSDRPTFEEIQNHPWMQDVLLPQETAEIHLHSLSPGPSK
Sequence of Epidermal growth factor receptor (Homo sapiens) (P00533 whole entry, canonical isoform): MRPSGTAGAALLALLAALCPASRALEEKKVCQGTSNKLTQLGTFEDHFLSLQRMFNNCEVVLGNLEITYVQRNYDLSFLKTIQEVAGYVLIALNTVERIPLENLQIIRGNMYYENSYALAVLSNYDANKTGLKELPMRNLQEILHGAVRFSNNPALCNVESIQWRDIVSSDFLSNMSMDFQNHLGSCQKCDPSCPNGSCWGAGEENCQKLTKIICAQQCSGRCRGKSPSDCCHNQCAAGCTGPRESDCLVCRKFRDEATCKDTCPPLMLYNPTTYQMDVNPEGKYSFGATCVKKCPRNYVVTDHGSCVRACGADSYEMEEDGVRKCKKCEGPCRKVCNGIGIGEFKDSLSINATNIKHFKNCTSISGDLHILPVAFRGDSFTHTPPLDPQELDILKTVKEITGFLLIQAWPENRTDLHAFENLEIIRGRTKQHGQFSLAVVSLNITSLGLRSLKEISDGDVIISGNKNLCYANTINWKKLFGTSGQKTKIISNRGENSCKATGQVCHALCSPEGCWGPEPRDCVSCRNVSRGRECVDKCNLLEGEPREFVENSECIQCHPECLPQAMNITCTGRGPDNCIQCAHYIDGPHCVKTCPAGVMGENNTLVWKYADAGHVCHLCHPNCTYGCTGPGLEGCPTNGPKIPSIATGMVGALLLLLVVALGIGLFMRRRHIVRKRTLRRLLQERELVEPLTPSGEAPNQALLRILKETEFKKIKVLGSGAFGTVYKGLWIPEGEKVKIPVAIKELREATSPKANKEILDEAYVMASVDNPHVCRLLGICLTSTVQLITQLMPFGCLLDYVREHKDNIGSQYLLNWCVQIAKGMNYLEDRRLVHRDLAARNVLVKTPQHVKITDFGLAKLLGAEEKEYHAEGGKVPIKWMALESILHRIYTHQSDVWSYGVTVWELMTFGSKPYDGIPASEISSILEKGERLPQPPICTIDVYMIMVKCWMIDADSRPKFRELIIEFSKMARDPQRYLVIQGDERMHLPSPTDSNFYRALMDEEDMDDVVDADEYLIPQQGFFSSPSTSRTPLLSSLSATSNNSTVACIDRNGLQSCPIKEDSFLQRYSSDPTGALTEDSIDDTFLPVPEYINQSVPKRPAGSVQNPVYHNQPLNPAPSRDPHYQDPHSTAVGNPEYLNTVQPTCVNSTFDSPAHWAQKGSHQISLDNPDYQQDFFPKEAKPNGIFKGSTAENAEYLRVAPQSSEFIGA
Sequence of Proto-oncogene tyrosine-protein kinase Src (Homo sapiens) (P12931 2-536 limits assumed): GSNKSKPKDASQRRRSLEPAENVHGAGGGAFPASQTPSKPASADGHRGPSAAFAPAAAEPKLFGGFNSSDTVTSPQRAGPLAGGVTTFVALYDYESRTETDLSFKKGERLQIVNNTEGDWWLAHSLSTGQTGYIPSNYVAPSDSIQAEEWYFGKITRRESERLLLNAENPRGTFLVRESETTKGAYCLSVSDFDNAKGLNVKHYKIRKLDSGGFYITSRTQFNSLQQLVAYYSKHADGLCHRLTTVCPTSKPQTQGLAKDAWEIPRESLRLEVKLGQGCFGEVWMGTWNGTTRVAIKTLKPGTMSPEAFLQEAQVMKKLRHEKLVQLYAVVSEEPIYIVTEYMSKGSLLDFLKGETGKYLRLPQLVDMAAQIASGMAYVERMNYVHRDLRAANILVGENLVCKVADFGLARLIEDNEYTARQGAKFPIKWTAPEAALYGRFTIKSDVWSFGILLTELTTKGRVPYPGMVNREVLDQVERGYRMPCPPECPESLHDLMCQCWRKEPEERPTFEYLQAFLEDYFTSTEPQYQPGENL

By pIC50 is commonly meant the IC50 on a negative log10 scale, so that one unit is a factor of ten. A low value points to a high IC50. Compound `CCNC(=O)Nc1nc2ccc(C(=O)Nc3ccncc3)cc2[nH]1` had a pIC50 in data set [1] below 4.00.

Usually solubility stands for the concentration that dissolves in the medium under given conditions. Low readings indicate little dissolved substance, high ones much dissolved substance. With `CCNC(=O)Nc1nc2ccc(-c3ccccc3OC)cc2s1`, the residual activity in data set [2] came out at 67%; in [4], 100%; in data set [6], 79%; in [7], 98%; in data set [8], 58%; in [9], 4.5%. The residual activity in [10] came out at 100%; in [11] it was 100%; in data set [12], 100%; in [13], 100%; in data set [14], 100%; in [15], 16%. Moreover, the residual activity came to 100% in [16]; 100% in [17]; 100% in data set [18]; 100% in data set [19]; 72% in data set [20]; 100% in data set [21]. In addition, the residual activity came to 67% in [23]; 79% in [24]; 100% in [25]; 100% in data set [27]; 100% in [28]; 93% in [29]. Further, the residual activity was 5% in data set [30]; 100% in data set [31]; 100% in data set [32]; 100% in data set [33]; 100% in data set [34]; 100% in data set [35]. The residual activity worked out at 100% in data set [36]; 100% in [37]; 87% in data set [38]; 100% in data set [39]; 100% in data set [40]; 4.5% in [41]. In addition, the residual activity in data set [42] came to 100%; in data set [43], 94%. For the same compound, the pIC50 in [3] is 5.67; in [1] it was 9.96; in [26], 5.45. Moreover, the concentration in solution in data set [5] (solubility) was 0.0227 µg/mL (≈ 0.0693 µM). Besides, the remaining at 24 h in [22] stood at 100%.

With `COc1ccccc1-c1ccc2nc(NC(=O)NCCO)sc2c1`, the pIC50 in data set [3] is 6.85; in [44] it was 6.92; in [26], 7.05; in [45], below 5.00. The same compound gave a solubility in data set [5] of 7.49 µg/mL (≈ 21.8 µM). The remaining at 24 h in data set [22] is 100%.

With `CCOc1ccccc1-c1ccc2nc(NC(=O)NCCCO)sc2c1`, the pIC50 in [3] was 6.25; in data set [26], 6.92.

As to `Cc1ccc(NC(=O)c2ccc(CN3CCN(C)CC3)cc2)cc1Nc1nccc(-c2cccnc2)n1` [IMATINIB], the pIC50 in data set [3] was 5.32; in [44], 6.77; in data set [26] it was 7.04; in data set [45] it was below 5.00.

`CCc1ccccc1-c1ccc2nc(NC(=O)NCCN(C)C)sc2c1`: the pIC50 is 6.39 in [3] and 6.51 in data set [26].

Turning to `COc1ccccc1-c1ccc2nc(NC(=O)NCCN3CCN(C)CC3)sc2c1`, the pIC50 is 7.11 in data set [3], 6.38 in data set [44], 7.34 in data set [26] and below 5.00 in data set [45]. Further, the concentration in solution in [5] (solubility) was 2240 µg/mL (≈ 5260 µM). The remaining at 24 h in data set [22] amounted to 99.7%.

On to `CCc1ccccc1-c1ccc2nc(NC(=O)NCCN3CCOCC3)sc2c1`, for which the pIC50 is 5.84 in data set [3] and 6.55 in data set [26].

Turning to `CCNC(=O)Nc1nc2ccc(C(=O)N3CCN(C)CC3)cc2[nH]1`, the negative logarithm of the IC50 (pIC50) in data set [1] was below 4.00.

In data set [1], `COC(=O)Nc1nc2ccc(C(=O)c3cccs3)cc2[nH]1` [NOCODAZOLE] gave a pIC50 of 6.19.

`COc1ccccc1-c1ccc2nc(NC(=O)NCCN3CCOCC3)sc2c1`: the figures for the pIC50 in data set [3] and in data set [26] were 6.54 and 7.00, respectively. In addition, in [46], the inhibition entry is “Dose-dependent effect”.

As for `CCOc1ccccc1-c1ccc2nc(NC(=O)NCCO)sc2c1`, the pIC50 in data set [3] was 5.87; in data set [26], 6.74.

On to `CCOc1ccccc1-c1ccc2nc(NC(=O)NCCN3CCNCC3)sc2c1`, for which the pIC50 in [3] was 6.06; in [26], 6.96.

In the case of `CCOc1ccccc1-c1ccc2nc(NC(=O)NCCN3CCOCC3)sc2c1`, the pIC50 in data set [3] was 5.96; in [26], 6.68.

As for `COc1ccccc1-c1ccc2nc(NC(=O)NCCCO)sc2c1`, the pIC50 is 6.54 in data set [3] and 7.09 in data set [26].
